Assay results taken from PMC4478078 (Biochemistry, 2015).
Positions count from the first letter of the chain named.

Key:
HO2sol^R [1] = biological target: T1, HO2sol^R (Homo sapiens, UniProt P30519); experiment: Pyridine hemochrome assay of bound heme, HO2sol^R; assay type: binding; conditions: after 5-fold excess Fe^3+-heme and removal of unbound heme
T1 sequence (P30519 1-288): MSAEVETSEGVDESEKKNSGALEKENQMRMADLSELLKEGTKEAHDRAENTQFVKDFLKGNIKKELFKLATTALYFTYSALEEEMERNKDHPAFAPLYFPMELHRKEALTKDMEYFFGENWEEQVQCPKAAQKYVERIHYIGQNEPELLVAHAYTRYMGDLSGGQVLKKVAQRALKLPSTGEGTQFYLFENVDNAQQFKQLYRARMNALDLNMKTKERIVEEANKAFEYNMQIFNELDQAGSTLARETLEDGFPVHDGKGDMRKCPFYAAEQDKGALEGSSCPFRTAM
Procedure, shortened: (§1)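 Protein was reduced with a 25-fold molar excess of TCEP for 1 h anaerobically, desalted into anaerobic 50 mM Tris pH 8.0, 50 mM KCl, then incubated 1 h with excess Fe3+-heme (5-fold molar excess in the general method). The heme stock contained 15% DMSO and 0.1 M NaOH, was filtered and quantified at 385 nm. Unbound heme was removed on a desalting column. Bound heme was measured by pyridine hemochrome (Δε556 28.32 mM−1 cm−1).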

HO2tail(C282A)^R [2] = biological target: T2, HO2tail(C282A)^R (Homo sapiens, UniProt P30519, C282A); experiment: Fe^3+-heme on rate, anaerobic stopped flow, HO2tail; assay type: binding
T2 sequence (P30519 213-288 C282A): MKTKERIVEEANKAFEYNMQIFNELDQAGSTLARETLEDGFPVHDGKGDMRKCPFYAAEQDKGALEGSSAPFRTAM
Procedure, shortened: (§2)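 Apoprotein at various concentrations was mixed with Fe3+-heme in 50 mM Tris pH 8.0, 50 mM KCl by stopped-flow inside an anaerobic chamber, 1 cm path, 20 °C, 406 nm. Each kobs is the mean of 5–7 traces fit to a single exponential. Eq 1 fit of kobs versus apoprotein concentration gave k2/k1 and kcoord, with k′heme ≈ kcoord/(k2/k1). Kd is the myoglobin-assay off rate divided by k′heme.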

[3] = system: HRI (heme-regulated eukaryotic initiation factor 2α kinase); conditions: cited from earlier work
HO2 tail at Cys265 = experiment: Calculated dissociation equilibrium constant, HO2 tail at Cys265; assay type: binding, human
[4] = biological target: T3, HO2tail(C282A)^R (human HO2 residues 213–288, disulfide-reduced) (Homo sapiens, UniProt P30519, C282A); experiment: Fe^3+-heme difference titration with HO2tail; assay type: binding; conditions: read-out: Kd (titrations); 10 μM HO2tail(C282A)^R; 50 mM Tris pH 8.0, 50 mM KCl, 20 °C, anaerobic
T3 sequence (P30519 213-288 C282A): T2 sequence (P30519 213-288 C282A)

HO2tail^R [5] = experiment: Pyridine hemochrome assay of bound heme, HO2tail^R; assay type: binding, human; conditions: after 5-fold excess Fe^3+-heme and removal of unbound heme
Procedure, shortened: as §1

HO2tail(C265A)^R [6] = experiment: Fe^3+-heme off rate, apo-H64Y/V68F-myoglobin assay, HO2tail; assay type: binding, human; conditions: 2 μM heme-bound protein, 20 μM apo-H64Y/V68F-myoglobin, 20 °C
Procedure, shortened: (§3)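 Disulfide-reduced (TCEP) heme-loaded protein, freed of unbound heme, at 2 μM was mixed with 20 μM apo-H64Y/V68F-myoglobin in 50 mM Tris pH 8.0, 50 mM KCl. Apomyoglobin was prepared by methyl ethyl ketone extraction, dialysed against Tris pH 7.4 with 150 mM KCl, and quantified at 280 nm. Spectra were recorded over time at 20 °C, following the absorbance rise at 600 from heme scavenging.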

HO2sol^R [7] = biological target: T1, HO2sol^R; experiment: Fe^3+-heme on rate, anaerobic stopped flow, HO2sol^R; conditions: 406 nm, 20 °C, per observable binding site (two per monomer)
Procedure, shortened: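 TCEP-reduced apoprotein at various concentrations was mixed with Fe3+-heme in anaerobic 50 mM Tris pH 8.0, 50 mM KCl by stopped-flow within an anaerobic chamber at 20 °C, monitored at 406 nm. Each kobs is an average of 5–7 traces fit to a single exponential. kobs was plotted against the concentration of observable binding sites and fit to eq 1; k′heme ≈ kcoord/(k2/k1).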

HO2tail(C265A)^R [8] = experiment: Pyridine hemochrome assay of bound heme, HO2tail; assay type: binding, human; conditions: after excess Fe^3+-heme and removal of unbound heme
Procedure, shortened: as §1

HO2tail(C282A)^R [9] = biological target: T2, HO2tail(C282A)^R; experiment: Pyridine hemochrome assay of bound heme, HO2tail; assay type: binding; conditions: after excess Fe^3+-heme and removal of unbound heme
Procedure, shortened: as §1

HO2tail^R [10] = experiment: Fe^3+-heme off rate, apo-H64Y/V68F-myoglobin assay, HO2tail^R; assay type: binding, human; conditions: double-exponential, 20 °C
Procedure, shortened: as §3

[11] = biological target: T4, HO2core (human HO2 residues 1–248) (Homo sapiens, UniProt P30519); experiment: Fe^3+-heme difference titration with HO2core; assay type: binding; conditions: read-out: Kd (titrations); 2 μM HO2core; 50 mM Tris pH 8.0, 50 mM KCl, 20 °C, anaerobic; quadratic fit
T4 sequence (P30519 1-248): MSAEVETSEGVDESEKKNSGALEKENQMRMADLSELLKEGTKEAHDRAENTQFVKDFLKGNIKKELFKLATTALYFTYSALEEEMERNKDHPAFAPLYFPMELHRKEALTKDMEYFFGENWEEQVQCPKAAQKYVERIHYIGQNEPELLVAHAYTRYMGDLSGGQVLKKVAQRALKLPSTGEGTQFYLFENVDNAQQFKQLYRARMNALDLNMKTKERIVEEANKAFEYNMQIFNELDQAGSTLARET

[12] = biological target: T5, HO2tail(C265A)^R (human HO2 residues 213–288, disulfide-reduced) (Homo sapiens, UniProt P30519, C265A); experiment: Fe^3+-heme difference titration with HO2tail; assay type: binding; conditions: read-out: Kd (titrations); 6 μM HO2tail(C265A)^R; 50 mM Tris pH 8.0, 50 mM KCl, 20 °C, anaerobic
T5 sequence (P30519 213-288 C265A): T2 sequence (P30519 213-288 C282A) with C53A, A70C

HO2core = biological target: T6, HO2core (Homo sapiens, UniProt P30519); experiment: Fe^3+-heme on rate, anaerobic stopped flow, HO2core; assay type: binding
T6 sequence (P30519 1-248): T4 sequence (P30519 1-248)
Procedure, shortened: as §2

HO2tail(C265A/C282A)^R = experiment: Heme binding to HO2tail; design: species or system human; conditions: data not shown
HO2tail(C282A)^R [13] = biological target: T2, HO2tail(C282A)^R; experiment: Fe^3+-heme off rate, apo-H64Y/V68F-myoglobin assay, HO2tail; assay type: binding; conditions: 2 μM heme-bound protein, 20 μM apo-H64Y/V68F-myoglobin, 20 °C
Procedure, shortened: as §3

[14] = system: HO2sol^R (human HO2 residues 1–288, disulfide-reduced); experiment: Fe^3+-heme off rate, apo-H64Y/V68F-myoglobin assay, HO2sol^R; assay type: binding; conditions: double-exponential, 20 °C
Procedure, shortened: as §3

[15] = fit of eq 1 to kobs vs apoprotein concentration
[16] = read-out: Kd (k-heme/k′heme), calculated from off and on rates

hemes bound per monomer of protein (HO2sol^R [1]): 2.1 ± 0.1 hemes per monomer of protein
k′heme (apparent second-order rate constant, kcoord/(k2/k1)) (HO2tail(C282A)^R [2]; 406 nm, 20 °C, anaerobic): 7.6e+06 M⁻¹ s⁻¹
k2/k1 (HO2tail(C282A)^R [2]; [15]): 14 ± 4 µM
kcoord (HO2tail(C282A)^R [2]; [15]): 110 ± 10 s⁻¹
Kd (HO2tail(C282A)^R [2]; [16]): 0.3 nM
difference in binding affinity between the sites (core His45 vs tail Cys265) (HO2 tail at Cys265; Fe^3+-heme difference titrations): ~ 6 fold
difference in binding affinity between the sites (core His45 vs tail Cys265) (HO2 tail at Cys265; kinetic experiments): 2–5 fold
Kd [4]: 90 ± 30 nM
k′heme (apparent second-order rate constant, kcoord/(k2/k1)) (HO2sol^R [7]): 6.9e+06 M⁻¹ s⁻¹
heme bound per monomer of protein (HO2tail(C282A)^R [9]): 0.8 ± 0.2 heme per monomer of protein
Kd [11]: 14 ± 4 nM
Kd [12]: 900 ± 300 nM
k′heme (apparent second-order rate constant, kcoord/(k2/k1)) (HO2core; 406 nm, 20 °C, anaerobic): 6.4e+06 M⁻¹ s⁻¹
k2/k1 (HO2core; [15]): 14.1 ± 0.3 µM
kcoord (HO2core; [15]): 91 ± 1 s⁻¹
Kd (HO2core; [16]): 0.2 nM
Fe^3+-heme binding (in words) (HO2tail(C265A/C282A)^R): did not bind
k-heme (off rate) (HO2tail(C282A)^R [13]): 0.0023 ± 0.0001 s⁻¹
Structure (SMILES): C=CC1=C(C)c2cc3[n-]c(cc4[n-]c(cc5nc(cc1n2)C(C)=C5C=C)c(C)c4CCC(=O)O)c(CCC(=O)O)c3C.[Fe+2] [Fe^3+-heme]
off rate [3]: 0.0015 s⁻¹
hemes bound per monomer of protein (HO2tail^R [5]): 1.4 ± 0.3 hemes per monomer of protein
k-heme (off rate) (HO2tail(C265A)^R [6]): 0.0055 ± 0.0005 s⁻¹
heme bound per monomer of protein (HO2tail(C265A)^R [8]): 0.74 ± 0.03 heme per monomer of protein
k-heme (off rate), fast phase (HO2tail^R [10]; fast phase, assigned to Cys282): 0.0086 ± 0.003 s⁻¹
k-heme (off rate), slow phase (HO2tail^R [10]; slow phase, assigned to Cys265): 0.0023 ± 0.0004 s⁻¹
k-heme (off rate), fast phase ([14]; fast phase, assigned to Cys265): 0.0031 ± 0.0002 s⁻¹
k-heme (off rate), slow phase ([14]; slow phase, assigned to His45 at the core): 0.00054 ± 0.00006 s⁻¹
